Source: ChEMBL document CHEMBL1135454, “SAR and X-ray. A new approach combining fragment-based screening and rational drug design: application to the discovery of nanomolar inhibitors of Src SH2” (J Med Chem, 2002)
Values belong to the compound of their own block, whether it stands above or below them.

Assays:
[1] = molecular target: T1, Proto-oncogene tyrosine-protein kinase Src (Homo sapiens, UniProt P12931); assay: Binding affinity for Src protein tyrosine kinase SH2 domain using scintillation proximity binding assay (SPA)
[2] = molecular target: T1, Proto-oncogene tyrosine-protein kinase Src; assay: Binding affinity for Src SH2 domain in scintillation proximity binding assay (SPA)
[3] = molecular target: T1, Proto-oncogene tyrosine-protein kinase Src; assay: (§1) Binding affinity for Src protein tyrosine kinase SH2 domain using surface plasmon resonance (SPR) assay
[4] = molecular target: T1, Proto-oncogene tyrosine-protein kinase Src; assay: Binding affinity towards Src protein tyrosine kinase SH2 domain using surface plasmon resonance (SPR) assay
[5] = molecular target: T1, Proto-oncogene tyrosine-protein kinase Src; assay: as §1; remark: listed apart in the source
Outline: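 Surface plasmon resonance with human Src SH2 domain (aa 145–251), E. coli-expressed and purified by cation exchange and gel filtration. Ligands compete for binding; IC50 reported.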

[6] = molecular target: T1, Proto-oncogene tyrosine-protein kinase Src; assay: Binding affinity for Src SH2 domain in scintillation proximity binding assay (SPA) - inactive
[7] = molecular target: T1, Proto-oncogene tyrosine-protein kinase Src; assay: Binding affinity towards Src protein tyrosine kinase SH2 domain protein using scintillation proximity binding assay (SPA)
[8] = molecular target: T1, Proto-oncogene tyrosine-protein kinase Src; assay: Binding affinity towards Src protein tyrosine kinase SH2 domain using scintillation proximity binding assay (SPA)

T1 sequence (P12931 2-536 limits assumed): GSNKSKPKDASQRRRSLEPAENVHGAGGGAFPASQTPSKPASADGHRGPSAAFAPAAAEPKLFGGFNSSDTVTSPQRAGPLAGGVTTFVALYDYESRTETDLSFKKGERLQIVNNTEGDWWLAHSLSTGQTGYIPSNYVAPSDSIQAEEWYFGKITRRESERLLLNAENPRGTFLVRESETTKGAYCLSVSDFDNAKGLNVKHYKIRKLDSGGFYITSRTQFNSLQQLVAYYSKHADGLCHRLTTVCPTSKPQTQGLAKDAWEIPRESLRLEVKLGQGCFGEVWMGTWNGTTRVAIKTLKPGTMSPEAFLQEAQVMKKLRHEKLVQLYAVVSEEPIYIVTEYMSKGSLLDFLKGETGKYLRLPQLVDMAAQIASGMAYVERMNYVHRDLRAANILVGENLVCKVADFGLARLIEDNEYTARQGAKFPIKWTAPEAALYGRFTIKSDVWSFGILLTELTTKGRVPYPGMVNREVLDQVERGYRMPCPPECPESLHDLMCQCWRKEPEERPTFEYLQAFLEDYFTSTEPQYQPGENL

Compound: O=Cc1ccccc1OP(=O)(O)O
IC50 [2]: 80 µM
IC50 [3]: 300 µM

Compound: O=Cc1cccc(OP(=O)(O)O)c1
IC50 [2]: 600 µM
IC50 [3]: 2100 µM

Compound: COC(=O)c1cc(C[C@H](NC(C)=O)C(=O)N[C@H]2CCCCN(Cc3ccc(-c4ccccc4)cc3)C2=O)ccc1C(C(=O)O)C(=O)O
IC50 [4]: 0.556 µM

Compound: COC(=O)c1cc(C[C@@H](NC(C)=O)C(=O)N[C@H]2CCCCN(Cc3ccc(-c4ccccc4)cc3)C2=O)ccc1C(C(=O)O)C(=O)O
IC50 [4]: 0.007 µM

Compound: Cc1cc(C=O)cc(C)c1OP(=O)(O)O
IC50 [5]: 5000 µM

Compound: CC[C@H](C)[C@H](NC(=O)[C@H](CCC(=O)O)NC(=O)[C@H](CCC(=O)O)NC(=O)[C@H](Cc1ccc(OP(=O)(O)O)cc1)NC(C)=O)C(N)=O
IC50 [2]: 0.15 µM
IC50 [3]: 0.001 µM

Compound: Cc1cc(C=O)c(OP(=O)(O)O)c(C=O)c1
IC50 [2]: 39 µM

Compound: O=C(O)C(c1ccc(O)cc1)S(=O)(=O)O (stereo not drawn)
IC50 [7]: 190 µM

Compound: O=C(O)CC(C(=O)O)c1ccccc1 (stereo not drawn)
IC50 [6]: Not Active

Compound: CC(CC(=O)O)(CC(=O)O)c1ccccc1
IC50 [6]: Not Active

Compound: Cc1ccc(CC(=O)O)c(C=O)c1
IC50 [2]: 385 µM

Compound: O=P(O)(O)Oc1ccccc1 [PHENYL DIHYDROGEN PHOSPHATE]
IC50 [3]: 5000 µM
IC50 [1]: 300 µM

Compound: CCC(C(N)=O)(C(=O)O)c1ccccc1 (stereo not drawn) [PHENYLETHYLMALONAMIDE -]
IC50 [6]: Not Active

Results, then the compound that gave them:

IC50 [1]: 95 µM
Compound: COc1cccc(C=O)c1OP(=O)(O)O

IC50 [6]: Not Active
Compound: O=C(O)CC(CC(=O)O)c1ccccc1

IC50 [8]: 100 µM
Compound: Cc1ccc(C(C(=O)O)C(=O)O)c(COC=O)c1

IC50 [6]: Not Active
Compound: O=S(=O)(O)C(O)c1ccccc1 (stereo not drawn)

IC50 [8]: 192 µM
Compound: O=C(O)C(c1ccccc1)S(=O)(=O)O (stereo not drawn)

IC50 [6]: Not Active
Compound: O=C(O)CC(CC(=O)O)(c1ccccc1)c1ccccc1
